Reference: article PMC2196277 (The Journal of Experimental Medicine, 1997)

Assays:
H2-K^d [1] = molecular target: T1, H2-K^d (Mus musculus, UniProt P01902); details: ref [17], [19], [20]; cited from earlier work
[2] = molecular target: T2, H2-K^d (L. monocytogenes-infected J774 cells) (Mus musculus, UniProt P01902); details: ref [17], cited from earlier work
[3] = molecular target: T2, H2-K^d (L. monocytogenes-infected J774 cells); assay: CTL epitope quantification; assay type: cell-based, BALB/c; details: for loss of epitope in BFA-treated cells after tetracycline: BFA added 3 h and TCN 4 h after infection; for time for which intracellularly retained H2-K^d binds new epitopes: BFA-treated, CHX–ANM 4 h after infection, up to; for epitopes per cell after CHX–ANM treatment: CHX and ANM added 4 h after infection
Procedure, shortened: (§1)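 J774 monolayers in antibiotic-free RP10 were infected for 30 min with log-phase L. monocytogenes (OD600 0.1), then kept in 5 μg/ml gentamicin. BFA was added 3 h post-infection, and tetracycline or CHX–ANM at 4 h. Cells were scraped, extracted in 0.1% TFA, homogenised, sonicated, ultracentrifuged and HPLC-fractionated. Fractions were titrated in triplicate on 51Cr-labelled P815 with Kd-restricted CTL clones against synthetic-peptide standards, giving epitopes per infected cell.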

H2-K^d [4] = molecular target: T1, H2-K^d; assay type: cell-based, BALB/c; details: infected cells; for half-life of peptide–H2-K^d complexes: normally trafficking H2-K^d (no BFA)
Procedure, shortened: as §1

H2-K^d [5] = molecular target: T1, H2-K^d; assay type: cell-based, BALB/c
[6] = tested on: CTL responding to epitope; details: murine infection with L. monocytogenes; ref [31]; cited from earlier work

T1 sequence (P01902 22-368): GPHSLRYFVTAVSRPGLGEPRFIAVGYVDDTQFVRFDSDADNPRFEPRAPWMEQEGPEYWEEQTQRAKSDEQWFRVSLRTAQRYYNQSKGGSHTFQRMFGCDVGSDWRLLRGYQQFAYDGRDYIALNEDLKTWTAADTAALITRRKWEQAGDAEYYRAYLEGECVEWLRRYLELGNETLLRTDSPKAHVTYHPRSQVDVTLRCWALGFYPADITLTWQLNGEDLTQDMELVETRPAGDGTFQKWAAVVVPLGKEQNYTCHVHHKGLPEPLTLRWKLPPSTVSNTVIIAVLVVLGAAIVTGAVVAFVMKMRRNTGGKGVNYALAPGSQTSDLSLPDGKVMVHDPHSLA
T1 sequence (P01887 21-119, further chain): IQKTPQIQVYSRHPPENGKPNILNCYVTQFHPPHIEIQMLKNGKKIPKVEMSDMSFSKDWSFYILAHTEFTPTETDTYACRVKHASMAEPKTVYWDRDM
T2 sequence (P01902 22-368): as the sequence (P01902 22-368) above
T2 sequence (P01887 21-119, further chain): as the sequence (P01887 21-119, further chain) above

Compound	number of secreted antigen molecules degraded per H2-K^d-associated epitope (H2-K^d [1])	generation of epitope relative to p60 217-225 ([2]; L. monocytogenes infected J774 cells)	amount of epitope extracted relative to p60 217-225 ([2]; first few hours of infection, J774)	prevalence of epitope throughout cellular infection ([2]; infected cells, continuous antigen production)	epitopes per cell 3 h after tetracycline ([3]; 3 h after tetracycline (20 μg/ml, added 4 h after infection), no BFA)	increase of epitopes extracted from BFA-treated vs untreated cells ([3]; BFA added 3 h after infection, 6–7 h after infection, no tetracycline)	loss of epitope in BFA-treated cells after tetracycline [3]	time for which intracellularly retained H2-K^d binds new epitopes [3]	epitopes per cell after CHX–ANM treatment ([3]; no BFA)	epitopes per cell at tetracycline addition ([3]; start of drop after tetracycline (20 μg/ml, added 4 h after infection), no BFA)	stability of complex with H2-K^d (summary) (H2-K^d [4])	half-life of complexes retained intracellularly with brefeldin A (H2-K^d [4]; + BFA)	half-life of peptide–H2-K^d complexes (H2-K^d [4])	effect of BFA on H2-K^d trafficking / retention (H2-K^d [5])	effect of BFA on amount of epitope extracted ([3]; BFA added 3 h after infection, no tetracycline)	number of responding CTL relative to p60 449-457 [6]
IYVGNGQMI [p60 449-457]	3–11	earlier and faster than p60 217-225	~10 times	greater than either LLO 91-99 or p60 217225 throughout cellular infection	1,000 epitopes/cell	~60%	very rapid	up to 3 h	decreases after CHX–ANM treatment	9,000 epitopes/cell	forms a more labile complex with H2-K^d	0.5 h	~1 h			
C[C@H]1CCC/C=C/[C@@H]2C[C@H](O)C[C@H]2[C@H](O)/C=C/C(=O)O1 [BFA, brefeldin A]														induces intracellular retention of H2-K^d molecules in infected J774 cells		
GYKDGNEYI [LLO 91-99, reference compound]	3–11															
KYGVSVQDI [p60 217-225]	35						decreased only minimally	up to 3 h	stops increasing when host cell protein synthesis is inhibited		forms a stable complex with H2-K^d		> 6 h		not affected by BFA	10 times
